The text below walks through data of ChEMBL document CHEMBL1144035, “Synthesis, cytostatic and anti-HCV activity of 6-(N-substituted aminomethyl)-, 6-(O-substituted hydroxymethyl)- and 6-(S-substituted sulfanylmethyl)purine nucleosides” (Bioorg Med Chem, 2008).

A word on the CC50: it is the concentration at which the toxic effect on the cells reaches its halfway point. High values mean better tolerance by the cells, low ones harm at low concentration. For orientation: IC50 means the concentration that inhibits the measured activity by half. What is called EC50 is the concentration needed to bring the measured effect to its halfway point. The low end stands for an effect from little substance, the high end for a need for much substance.

Assay [1] in a line: Cytotoxicity against human Huh7 cells after 3 days by MTT method. It is filed as functional. The settings on record: Huh-7, 72 h. A digest of the protocol:
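Cellular toxicity was read by MTT in Huh-7 cells carrying the con-1 HCV replicon, in duplicate (N = 2).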
For orientation: Tetrazolium assays rely on reduction of a dye to a coloured formazan, in cell work by metabolically active cells.

The subject of assay [2] is CCRF-CEM. In words: Cytostatic activity in human CCRF-CEM cells assessed as inhibition of cell growth after 72 hrs. It is filed as functional, cell-based. A digest of the protocol:
(§1)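 Cultures from ATCC lines: mouse leukaemia L1210 (CCL 219), human promyelocytic leukaemia HL60 (CCL 240) and human T-lymphoblastoid CCRF-CEM (CCL 119). Growth inhibition was estimated from the cell count in a haematological analyzer (haemocytometer).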

Assay [3] has as its system HL-60. Briefly: Cytostatic activity in human HL60 cells assessed as inhibition of cell growth after 72 hrs. To be noted: HL-60, 72 h. The format is functional, cell-based. Put shortly:
as §1

Assay [4] relates to HL-60. In words: Cytostatic activity in human HL60 cells assessed as inhibition of cell growth after 72 hrs by XTT assay. The format is functional, cell-based. The settings on record: HL-60, 72 h.
Assay [5] deals with HeLa. In words: Cytostatic activity in human HeLa S3 cells assessed as inhibition of cell growth after 48 hrs by XTT assay. The format is functional, cell-based.
Assay [6] concerns L1210. Briefly: Cytostatic activity in mouse L1210 cells assessed as inhibition of cell growth after 72 hrs. It is filed as functional, cell-based. Put shortly:
as §1

Assay [7] has as its system HL-60. Briefly: Cell cycle arrest in human HL60 cells by accumulation at S phase at 3 umol/L by flow cytometry relative to control. The format is functional. A digest of the protocol:
(§2)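 HL-60 cells exposed to compound for 72 h at the single concentration in the line; the cell-cycle phase fraction is reported as a change relative to untreated control cells.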

Assay [8] has as its system HL-60. Briefly: Cell cycle arrest in human HL60 cells by accumulation at G2/M phase at 3 umol/L by flow cytometry relative to control. It is filed as functional. Put shortly:
as §2

Assay [9] has as its system HL-60. Briefly: Cell cycle arrest in human HL60 cells by accumulation at G1 phase at 3 umol/L by flow cytometry relative to control. The format is functional. A digest of the protocol: as §2
Assay [10] has as its system Hepatitis C virus. In words: Antiviral activity against Hepatitis C virus 1b after 3 days. It is filed as functional, organism-based, Hepacivirus hominis. To be noted: genotype 1b, 72 h.
The test system of assay [11] is MT4. Briefly: Cytotoxicity against human MT4 cells after 4 days. It is filed as functional. The settings on record: MT4, 96 h. A digest of the protocol:
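Cellular toxicity was measured in MT-4 cells, N = 2.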

The subject of assay [12] is HL-60. Briefly: Cell cycle arrest in human HL60 cells by accumulation at G1 phase at 1 umol/L after 72 hrs by flow cytometry. The format is functional. Background: A flow cytometer gives signals particle by particle.
Assay [13] relates to HL-60. Briefly: Cell cycle arrest in human HL60 cells by depletion of cells at S phase after 72 hrs by flow cytometry. The format is functional, cell-based.
Assay [14] relates to HL-60. Briefly: Cell cycle arrest in human HL60 cells by accumulation at G1 phase after 72 hrs by flow cytometry. The format is functional, cell-based.
The test system of assay [15] is HL-60. In words: Cell cycle arrest in human HL60 cells by accumulation at G1 phase at 2.5 umol/L after 72 hrs by flow cytometry. The format is functional.
Assay [16] relates to HL-60. Briefly: Cell cycle arrest in human HL60 cells by accumulation at S phase at 2.5 umol/L after 72 hrs by flow cytometry. It is filed as functional.
The test system of assay [17] is HL-60. Briefly: Cell cycle arrest in human HL60 cells by accumulation at S phase at 1 umol/L by flow cytometry relative to control. It is filed as functional. Put shortly: as §2
Assay [18] relates to CCRF-CEM. In words: Cytostatic activity in human CCRF-CEM cells assessed as inhibition of cell growth after 72 hrs by XTT assay. It is filed as functional, cell-based.
Assay [19] concerns HL-60. In words: Cell cycle arrest in human HL60 cells by accumulation at G2/M phase at 2.5 umol/L after 72 hrs by flow cytometry. It is filed as functional.
Assay [20] relates to HL-60. Briefly: Cell cycle arrest in human HL60 cells by accumulation at S phase at 5 umol/L after 72 hrs by flow cytometry. The format is functional.
For assay [21], the system named is HL-60. Briefly: Cell cycle arrest in human HL60 cells by accumulation at G1 phase at 1 umol/L by flow cytometry relative to control. It is filed as functional. Put shortly: as §2
For assay [22], the system named is HL-60. In words: Cell cycle arrest in human HL60 cells by accumulation at S phase at 1 umol/L after 72 hrs by flow cytometry. It is filed as functional.
The test system of assay [23] is HL-60. In words: Cell cycle arrest in human HL60 cells by accumulation at G1 phase at 5 umol/L after 72 hrs by flow cytometry. It is filed as functional.
In assay [24] the test system is HL-60. In words: Cell cycle arrest in human HL60 cells by accumulation at G2/M phase at 5 umol/L after 72 hrs by flow cytometry. The format is functional.
Assay [25] has as its system HL-60. Briefly: Cell cycle arrest in human HL60 cells by accumulation at G2/M phase at 1 umol/L by flow cytometry relative to control. The format is functional. Put shortly: as §2
Assay [26] concerns HL-60. In words: Cell cycle arrest in human HL60 cells by accumulation at G2/M phase at 1 umol/L after 72 hrs by flow cytometry. The format is functional.
The subject of assay [27] is HL-60. Briefly: Cell cycle arrest in human HL60 cells by accumulation at S phase at 22.5 umol/L by flow cytometry relative to control. The format is functional. Put shortly:
as §2

Assay [28] concerns HL-60. Briefly: Cell cycle arrest in human HL60 cells by accumulation at G2/M phase at 22.5 umol/L by flow cytometry relative to control. It is filed as functional. A digest of the protocol:
as §2

Assay [29] has as its system HL-60. Briefly: Cell cycle arrest in human HL60 cells by accumulation at G1 phase at 22.5 umol/L by flow cytometry relative to control. The format is functional. A digest of the protocol:
as §2

The source made the active and inactive calls. The calls are words filed in the database; no cut-off is given here.

Compound `CN(Cc1ncnc2c1ncn2[C@@H]1O[C@H](CO)[C@@H](O)[C@H]1O)c1ccccc1` registered a CC50 in assay [1] of 21 µM. Moreover, the outcome in assay [2], in [5] and in [6] was inactive. Moreover, the IC50 amounted to 4 µM in [3] and 3.4 µM in [4]. Also, the Activity came to 0.87% in assay [7], 1.08% in assay [8] and 1.12% in assay [9]. Also, in assay [10], the EC50 was 21 µM.

Consider `[N-]=[N+]=NCc1ncnc2c1ncn2[C@@H]1O[C@H](CO)[C@@H](O)[C@H]1O`, for which the CC50 in assay [11] is 32 µM; in assay [1] it was > 250 µM. For the same compound, the Activity in assay [12] worked out at 54%; in assay [15], 33%; in assay [16], 59%; in assay [17], 0.63%; in [19], 8%; in [20], 69%. Also, the Activity in assay [21] is on record as 1.57%; in [22], 37%; in [23] it was 24%; in assay [24], 8%; in [25], 1.3%; in [26], 10%. For the same compound, the outcome in assay [13] and in [14] was Active. Also, the IC50 turned out to be 0.39 µM in assay [2]; 1.88 µM in assay [3]; 0.78 µM in assay [4]; 0.34 µM in [18]; 1.59 µM in assay [6] (L1210, 72 h). Besides, in assay [5], the outcome was inactive. The compound further displayed an EC50 in assay [10] of 6 µM.

Consider `OC[C@H]1O[C@@H](n2cnc3c(CSCc4ccccc4)ncnc32)[C@H](O)[C@@H]1O`, for which the cytotoxic concentration (CC50) in assay [1] is > 100 µM. Also, the IC50 in assay [2] was 9.2 µM; in [3], 10.7 µM; in assay [4], 19.2 µM; in assay [18], 4.65 µM. Moreover, the outcome in assay [14] was Active. The values for the Activity in assay [27], in assay [28] and in [29] were 0.43%, 0.88% and 1.99%, respectively. Also, the result in [5] and in assay [6] was inactive. Moreover, in assay [10], the EC50 was > 100 µM.
